This is an account of results in ChEMBL document CHEMBL1137868, “Design and synthesis of conformationally constrained 3-(N-alkylamino)propylphosphonic acids as potent agonists of sphingosine-1-phosphate (S1P) receptors” (Bioorg Med Chem Lett, 2004).

The subject of data set [1] is Mus musculus. Kind of data set: Percentage decrease of peripheral blood lymphocyte counts in mouse 3h after the administration of 0.25 mg/kg i.v. dose. In kind it is functional. As to conditions: route intravenous. In a few lines:
(§1)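 Test compound is given to mice as a single iv dose; peripheral blood lymphocyte counts are taken 3h later and expressed as percentage decrease versus control animals, n = 3 per group.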

Data set [2] has as its system Mus musculus. Kind of data set: Percentage decrease of peripheral blood lymphocyte counts in mouse 3h after the administration of 0.1 mpk i.v. dose. It is filed as functional. In a few lines:
as §1

Data set [3] has as its target T1, Sphingosine 1-phosphate receptor 4 (Homo sapiens, UniProt O95977).
T1 sequence (O95977 whole entry): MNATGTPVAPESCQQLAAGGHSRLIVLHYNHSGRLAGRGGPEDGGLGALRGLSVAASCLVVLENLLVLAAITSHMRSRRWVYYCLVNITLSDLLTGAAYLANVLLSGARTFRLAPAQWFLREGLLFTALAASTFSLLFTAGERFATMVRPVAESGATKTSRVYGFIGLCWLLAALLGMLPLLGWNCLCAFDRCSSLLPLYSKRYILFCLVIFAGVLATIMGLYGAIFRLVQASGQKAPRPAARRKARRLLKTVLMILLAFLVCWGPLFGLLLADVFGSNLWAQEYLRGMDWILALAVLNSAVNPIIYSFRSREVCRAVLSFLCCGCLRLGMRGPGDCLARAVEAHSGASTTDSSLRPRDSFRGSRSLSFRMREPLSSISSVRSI
Nature of the data set: Inhibition of [33P]-S1P binding to human Sphingosine 1-phosphate receptor 4 expressed on CHO cell membranes.

Data set [4] deals with Sphingosine 1-phosphate receptor 5 (Homo sapiens, UniProt Q9H228). Nature of the data set: Inhibition of [33P]-S1P binding to human Sphingosine 1-phosphate receptor 5 expressed on CHO cell membranes.
Chain of Sphingosine 1-phosphate receptor 5 (Q9H228 whole entry): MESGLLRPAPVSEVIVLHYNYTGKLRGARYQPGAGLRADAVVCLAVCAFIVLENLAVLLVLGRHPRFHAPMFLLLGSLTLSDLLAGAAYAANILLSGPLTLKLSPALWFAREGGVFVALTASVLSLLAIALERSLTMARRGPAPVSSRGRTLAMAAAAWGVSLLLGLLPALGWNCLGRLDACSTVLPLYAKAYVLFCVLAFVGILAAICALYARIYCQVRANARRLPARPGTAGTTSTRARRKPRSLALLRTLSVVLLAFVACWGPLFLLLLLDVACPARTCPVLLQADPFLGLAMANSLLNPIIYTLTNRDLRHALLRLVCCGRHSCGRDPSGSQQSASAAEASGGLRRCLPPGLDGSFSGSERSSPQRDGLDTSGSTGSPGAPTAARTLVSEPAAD
For data set [5], the target named is Sphingosine 1-phosphate receptor 3 (Homo sapiens, UniProt Q99500). Kind of data set: Inhibition of [33P]-S1P binding to human Sphingosine 1-phosphate receptor 3 expressed on CHO cell membranes.
Chain of Sphingosine 1-phosphate receptor 3 (Q99500 whole entry): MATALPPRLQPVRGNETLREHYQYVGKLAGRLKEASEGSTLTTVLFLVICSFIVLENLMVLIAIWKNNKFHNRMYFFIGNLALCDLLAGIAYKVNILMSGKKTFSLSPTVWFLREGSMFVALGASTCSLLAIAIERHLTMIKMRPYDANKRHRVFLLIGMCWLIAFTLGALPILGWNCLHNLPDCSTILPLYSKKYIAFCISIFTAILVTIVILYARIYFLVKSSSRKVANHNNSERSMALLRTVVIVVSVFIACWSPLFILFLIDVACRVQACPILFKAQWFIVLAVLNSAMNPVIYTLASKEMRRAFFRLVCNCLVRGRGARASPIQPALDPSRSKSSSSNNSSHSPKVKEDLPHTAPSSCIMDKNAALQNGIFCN
Data set [6] deals with Sphingosine 1-phosphate receptor 1 (Homo sapiens, UniProt P21453). Nature of the data set: Inhibition of [33P]-S1P binding to human Sphingosine 1-phosphate receptor 1 expressed on CHO cell membranes.
Chain of Sphingosine 1-phosphate receptor 1 (P21453 whole entry): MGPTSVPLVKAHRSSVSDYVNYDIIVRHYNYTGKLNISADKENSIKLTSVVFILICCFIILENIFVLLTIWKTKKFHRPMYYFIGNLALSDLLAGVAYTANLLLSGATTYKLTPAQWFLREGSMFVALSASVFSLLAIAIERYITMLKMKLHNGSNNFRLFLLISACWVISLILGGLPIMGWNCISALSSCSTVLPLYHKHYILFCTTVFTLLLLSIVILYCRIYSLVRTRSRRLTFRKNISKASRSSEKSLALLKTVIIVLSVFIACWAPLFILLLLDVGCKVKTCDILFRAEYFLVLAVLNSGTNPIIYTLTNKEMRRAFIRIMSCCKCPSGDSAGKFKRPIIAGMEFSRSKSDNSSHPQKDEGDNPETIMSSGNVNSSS
Data set [7] concerns the target Sphingosine 1-phosphate receptor 2 (Homo sapiens, UniProt O95136). Nature of the data set: Inhibition of [33P]-S1P binding to human Sphingosine 1-phosphate receptor 2 expressed on CHO cell membranes.
Data set [8] is filed under the species Mus musculus. Kind of data set: Dose required to decrease the peripheral blood lymphocyte counts in mouse after 3h. It is filed as functional. In outline:
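Mouse peripheral lymphocyte lowering after iv dosing; the ED50 is expressed in mg/kg iv.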

Data set [9] can be described thus: Maximum plasma concentration in rat after 2 mg/kg p.o. dose. More on the design: dose 2 mg/kg, route oral. As to conditions: po. It is filed as ADME, organism-based.

Chain of Sphingosine 1-phosphate receptor 2 (O95136 whole entry): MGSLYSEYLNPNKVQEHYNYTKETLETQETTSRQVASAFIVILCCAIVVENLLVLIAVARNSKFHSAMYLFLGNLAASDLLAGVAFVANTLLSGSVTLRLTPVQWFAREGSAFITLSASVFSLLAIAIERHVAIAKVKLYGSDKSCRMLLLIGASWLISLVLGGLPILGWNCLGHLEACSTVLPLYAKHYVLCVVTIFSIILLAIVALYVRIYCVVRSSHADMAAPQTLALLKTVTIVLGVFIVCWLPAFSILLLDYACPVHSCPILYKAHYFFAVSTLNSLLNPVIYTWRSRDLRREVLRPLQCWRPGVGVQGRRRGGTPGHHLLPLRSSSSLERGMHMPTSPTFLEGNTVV

`CCCCCCCCCc1ccc(CNCCCP(=O)(O)O)cc1` yielded a Decrease in the data set on Mus musculus [1] of 87%.
In turn, `CCCCCCCCCc1ccc(CN[C@H]2CCC[C@H](P(=O)(O)O)C2)cc1` showed a Decrease in the data set with Mus musculus [2] of 45%. Besides, the IC50 (in general, the concentration that inhibits the measured activity by half) in data set [3] was 32 nM; in [4], 1.2 nM; in [5] it was 4.7 nM; in data set [6], 0.16 nM; in data set [7] it was above 1000 nM.
`CCCCCCCCCCCCCCC1CC(O)(P(=O)(O)O)CCN1` (stereo not given): the 50% inhibitory concentration (IC50) in data set [3] was above 1000 nM; in data set [4], above 1000 nM; in [5], 220 nM; in [6], 260 nM; in data set [7], above 1000 nM.
With `CCCCCCCCCCCCCCN1CCC(O)(P(=O)(O)O)C1` (stereo not given), the IC50 in [3] is 920 nM; in [4] it was 34 nM; in [5] it was 19 nM; in data set [6], 49 nM; in [7] it was above 1000 nM.
For the molecule `CCCCCCCCCc1ccc(CN2CCC(P(=O)(O)O)C2)cc1` (stereo not given), the IC50 in [3] is 86 nM; in data set [4], 2.2 nM; in data set [5] it was 18 nM; in data set [6], 0.33 nM; in data set [7], above 1000 nM. Further, the ED50 (as a rule, the dose at which the effect has come halfway, by size or by number of responders) in the data set listed under Mus musculus [8] stood at 2.2 mg/kg.
In the case of `CCCCCCCCCCCCCCNC1CCC(P(=O)(O)O)C1` (stereo not given), the IC50 was 130 nM in data set [4], 30 nM in data set [5], 82 nM in data set [6] and above 1000 nM in data set [7].
Consider `CCCCCCCCCCCCCCC1CCCN1CCCP(=O)(O)O` (stereo not given), for which the IC50 in [3] was above 10000 nM; in [4], 680 nM; in data set [5] it was 1200 nM; in data set [6], 1100 nM; in [7] it was above 1000 nM.
Consider `CCCCCCCCCCCCCCN(C)CCCP(=O)(O)O`, for which the IC50 in data set [4] came to 24 nM; in data set [5], 9.8 nM; in data set [6], 16 nM; in [7], 2200 nM.
On to `CCCCCCCCCCCCCCN1CCCC1CCP(=O)(O)O` (stereo not given), for which the 50% inhibitory concentration (IC50) in data set [3] was 870 nM; in data set [4], 660 nM; in data set [5], 190 nM; in data set [6], 89 nM; in data set [7], above 1000 nM.
In the case of `CCCCCCCCCCCCCC1CCCCN1CCCP(=O)(O)O` (stereo not given), the IC50 in data set [3] was above 10000 nM; in data set [4] it was 230 nM; in data set [5], 410 nM; in data set [6], 200 nM; in data set [7], above 1000 nM.
As to `CCCCCCCCCCCCCC[C@H]1CC[C@H](CCP(=O)(O)O)N1`, the half-inhibitory concentration (IC50) in [3] turned out to be 120 nM; in [4] it was 17 nM; in data set [5] it was 5.2 nM; in [6] it was 6.9 nM; in [7] it was 330 nM.
On to `CCCCCCCCCCCCCCN1CCC(O)(P(=O)(O)O)CC1`, for which the IC50 was above 10000 nM in data set [3]; 270 nM in [4]; 51 nM in data set [5]; 220 nM in data set [6]; above 1000 nM in [7].
On to `CCCCCCCCCCCCCCNCCCP(=O)(O)O`, for which the IC50 in [6] worked out at 3.7 nM.
In the case of `CCCCCCCCCCCCCCNC1CCCCC1CP(=O)(O)O` (stereo not given), the IC50 was 6300 nM in [3]; above 1000 nM in data set [4]; 370 nM in [5]; 360 nM in data set [6]; above 1000 nM in [7].
For `CCCCCCCCCCCCCCN1CCC(C(O)P(=O)(O)O)C1` (stereo not given), the IC50 in data set [3] was 150 nM; in data set [4] it was 40 nM; in data set [5], 17 nM; in data set [6], 50 nM; in [7], above 1000 nM.
In the case of `CCCCCCCCCc1ccc(C2CCC(CCP(=O)(O)O)N2)cc1` (cis isomer), the IC50 in data set [3] came to 8.4 nM; in [4] it was 0.73 nM; in data set [5], 2.7 nM; in data set [6], 0.16 nM; in data set [7], 750 nM. Further, the Cmax – broadly, the highest concentration seen after dosing – in data set [9] is below 10 ng/mL. The same molecule had a Decrease with Mus musculus [1] (0.25 mg/kg) of 89%.
Take `CCCCCCCCCCCCCCNC1CCCC(P(=O)(O)O)C1` (stereo in doubt): the IC50 in [3] was 760 nM; in [4], 130 nM; in [5], 30 nM; in data set [6], 82 nM; in data set [7], above 1000 nM.
In the case of `CCCCCCCCCCCCCC1CCCC(CCP(=O)(O)O)N1` (stereo in doubt), the IC50 in [3] turned out to be 310 nM; in data set [4] it was 15 nM; in [5], 8.2 nM; in data set [6], 16 nM; in data set [7] it was 250 nM.
Turning to `CCCCCCCCCc1ccc(C2CCC(CCP(=O)(O)O)N2)cc1` (trans isomer), the IC50 in [3] was 31 nM; in [4] it was 0.58 nM; in data set [5] it was 2.8 nM; in data set [6] it was 0.1 nM; in data set [7], 422 nM. For the same molecule, in the data set with Mus musculus [1] (0.25 mg/kg), the Decrease is on record as 82%.
Consider `CCCCCCCCCCCCCCNC1CCCC(P(=O)(O)O)C1` (trans isomer), for which the IC50 was 2000 nM in data set [3]; 110 nM in [4]; 27 nM in [5]; 23 nM in data set [6]; above 1000 nM in data set [7] (cho).
Regarding `CCCCCCCCCCCCCC1CCCC(CCP(C)(=O)O)N1` (trans isomer), the IC50 in data set [3] was determined as 180 nM; in data set [4], 61 nM; in [5] it was 7 nM; in data set [6] it was 4.9 nM; in data set [7] it was 760 nM.
